Series [1] concerns Pseudomonas aeruginosa. Nature of the series: Potentiation of minocycline-induced antibacterial activity against Pseudomonas aeruginosa PAO1 at 4 ug/ml after 18 hrs by checkerboard assay. The class given is functional. The gist of the method:
(§1)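 Checkerboard in Mueller-Hinton broth: antibiotic serially diluted along one axis and adjuvant along the other (10 × 7 matrix). Inoculum from a 0.5 McFarland saline suspension diluted 1:50 in MHB; 18 h at 37 °C, then plate read. MIC is the lowest concentration with no growth. FIC of each agent is its concentration in a no-growth well divided by its MIC alone; FIC index is the sum of both. FIC index ≤0.5 counts as synergy.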

In series [2] the test system is Acinetobacter baumannii. Nature of the series: Antibacterial activity against multidrug-resistant Acinetobacter baumannii 110193 after 18 hrs by microtiter dilution assay. The class given is functional. To be noted: Acinetobacter baumannii, 110193, 18 h. The gist of the method: (§2)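 Broth microdilution following CLSI guidelines. An overnight culture was adjusted to 0.5 McFarland in saline, then diluted 1:50 in Mueller-Hinton broth. This inoculum was added in equal volume to 2-fold serial dilutions of agent in MHB and incubated 18 h at 37 °C. MIC was the lowest concentration with no visible growth.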

In series [3] the test system is Pseudomonas aeruginosa. The series is described as follows: Potentiation of meropenem-induced antibacterial activity against Pseudomonas aeruginosa PAO1 at 4 ug/ml after 18 hrs by checkerboard assay. The class given is functional. The gist of the method: as §1
Series [4] concerns Pseudomonas aeruginosa. Nature of the series: Potentiation of amikacin-induced antibacterial activity against Pseudomonas aeruginosa PAO1 at 4 ug/ml after 18 hrs by checkerboard assay. It counts as functional. The gist of the method:
as §1

For series [5], the system named is Pseudomonas aeruginosa. Nature of the series: Potentiation of minocycline-induced antibacterial activity against multidrug/extremely drug-resistant/colistin-susceptible Pseudomonas aeruginosa isolate 101885 at 4 ug/ml after 18 hrs by checkerboard assay. The class given is functional. The gist of the method:
as §1

The test system of series [6] is Pseudomonas aeruginosa. Nature of the series: Potentiation of rifampicin-induced antibacterial activity against multidrug/extremely drug-resistant/colistin-susceptible Pseudomonas aeruginosa isolate P262-101856 at 4 ug/ml after 18 hrs by checkerboard assay. The class given is functional. The gist of the method:
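Checkerboard broth microdilution in MHB: antibiotic serially diluted along one axis, adjuvant along the other (10 × 7 matrix). Inoculum from 0.5 McFarland saline suspension diluted 1:50 in MHB; 18 h at 37 °C. MIC taken as lowest concentration with no growth. FIC per agent = combination MIC/MIC alone; FIC index = sum (≤0.5 synergy).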

In series [7] the test system is Pseudomonas aeruginosa. The series is described as follows: Potentiation of colistin-induced antibacterial activity against Pseudomonas aeruginosa PAO1 at 4 ug/ml after 18 hrs by checkerboard assay. It counts as functional. The gist of the method: as §1
For series [8], the system named is Pseudomonas aeruginosa. Nature of the series: Potentiation of gentamicin-induced antibacterial activity against Pseudomonas aeruginosa PAO1 at 4 ug/ml after 18 hrs by checkerboard assay. The class given is functional. The gist of the method: as §1
Series [9] relates to Pseudomonas aeruginosa. Nature of the series: Potentiation of rifampicin-induced antibacterial activity against multidrug/extremely drug-resistant/colistin-susceptible Pseudomonas aeruginosa isolate 100036 assessed as fold reduction in rifampicin MIC at 4 ug/ml after 18 hrs by checkerboard assay relative to control. It counts as functional. The gist of the method: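 Checkerboard in Mueller-Hinton broth, 10 × 7 matrix, with the adjuvant held at 4 µg/mL. Inoculum from a 0.5 McFarland suspension diluted 1:50; 18 h at 37 °C. Antibiotic MIC (lowest concentration with no growth) with adjuvant is compared with the antibiotic MIC alone, giving a fold reduction.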

A short description of series [10]: Toxicity in Galleria mellonella assessed as survival rate at 200 mg/kg for 4 days relative to control. Conditions: in vivo. The class given is organism-based. The gist of the method:
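Galleria mellonella larvae, about 250 mg each, were used within 7 days of delivery. Compound alone was injected at 100 and 200 mg/kg with no bacterial challenge, ten larvae per group. Larvae were kept at 37 °C and survival was scored over 96 h.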

In series [11] the test system is Pseudomonas aeruginosa. The series is described as follows: Potentiation of minocycline-induced antibacterial activity against multidrug/extremely drug-resistant/colistin-susceptible Pseudomonas aeruginosa isolate P262-101856 infected in Galleria mellonella assessed as host survival at 75 mg/kg after 24 hrs relative to control. It counts as functional. To be noted: isolate P262-101856, 24 h. The gist of the method: (§3)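 Galleria mellonella larvae (about 250 mg, used within 7 days; 15 per group) were injected with 10 µL of XDR P. aeruginosa P262 at 1.0×10^3 CFU/mL. At 2 h they received a single 10 µL injection: monotherapy at 75 mg/kg, or combinations at 12.5+12.5 to 75+75 mg/kg. PBS vehicle served as control. Survival was scored over 24 h at 37 °C.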

Series [12] deals with Acinetobacter baumannii. The series is described as follows: Synergistic antibacterial activity against multidrug-resistant Acinetobacter baumannii AB027 after 18 hrs in presence of rifampicin by checkerboard assay. It counts as functional. To be noted: AB027, 18 h. The gist of the method:
(§4)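 Checkerboard in MHB with a 10 × 7 matrix: antibiotic serially diluted along one axis, adjuvant along the other. Inoculum was a 1:50 dilution of a 0.5 McFarland suspension, incubated 18 h at 37 °C and read on a plate reader. Each FIC is the concentration in a no-growth well divided by the MIC alone; FIC index is their sum, with ≤0.5 taken as synergy.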

Series [13] deals with Pseudomonas aeruginosa. Nature of the series: Antibacterial activity against multidrug/extremely drug-resistant/colistin-susceptible Pseudomonas aeruginosa isolate P264-104354 after 18 hrs by microtiter dilution assay. It counts as functional. To be noted: isolate P264-104354, 18 h. The gist of the method: as §2
Series [14] has as its system Pseudomonas aeruginosa. Nature of the series: Antibacterial activity against multidrug/extremely drug-resistant/colistin-susceptible Pseudomonas aeruginosa isolate P262-101856 infected in Galleria mellonella assessed as mortality at 75 mg/kg after 24 hrs relative to control. The class given is functional. To be noted: isolate P262-101856, 24 h. The gist of the method:
as §3

Series [15] relates to Pseudomonas aeruginosa. The series is described as follows: Synergistic antibacterial activity against Pseudomonas aeruginosa PAO1 after 18 hrs in presence of trimethoprim by checkerboard assay. It counts as functional. To be noted: PAO1, 18 h. The gist of the method:
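Checkerboard in MHB: antibiotic diluted along one axis and adjuvant along the other (10 × 7 matrix). Inoculum was a 1:50 dilution in MHB of a 0.5 McFarland saline suspension; incubated 18 h at 37 °C. Each FIC = concentration in the no-growth well divided by the MIC alone; FIC index = sum of both FICs. ≤0.5 synergy, 0.5–4 no interaction, ≥4 antagonism.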

The subject of the next series is Escherichia coli. Nature of the series: Antibacterial activity against Escherichia coli ATCC 25922 after 18 hrs by microtiter dilution assay. Conditions: ATCC 25922, 18 h. It counts as functional. The gist of the method: as §2
Series [16] relates to Stenotrophomonas maltophilia. The series is described as follows: Antibacterial activity against Stenotrophomonas maltophilia isolate CAN-ICU 62584 after 18 hrs by microtiter dilution assay. The class given is functional. To be noted: isolate CAN-ICU 62584, 18 h. The gist of the method:
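Broth microdilution per CLSI. Overnight culture adjusted to 0.5 McFarland in saline, diluted 1:50 in Mueller-Hinton broth, and added to an equal volume of 2-fold serial compound dilutions in MHB. Incubated 18 h at 37 °C. MIC taken as the lowest concentration with no visible growth.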

The next series relates to Enterobacter cloacae. The series is described as follows: Synergistic antibacterial activity against multidrug-resistant Enterobacter cloacae 117029 after 18 hrs in presence of rifampicin by checkerboard assay. It counts as functional. Conditions: Enterobacter cloacae, 117029, 18 h. The gist of the method: as §4
The test system of series [17] is Pseudomonas aeruginosa. The series is described as follows: Bactericidal activity against Pseudomonas aeruginosa PAO1 at 4 times antibacterial MIC after 10 mins. It counts as functional. The gist of the method:
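Time-kill with P. aeruginosa PAO1. A 0.5 McFarland suspension was diluted 1:50 in LB broth and exposed to agent in PBS (pH 7.2) at 1/2×, 1×, 2× or 4× MIC at 37 °C for 6 h. Samples at 0, 10, 30, 60, 90, 120, 240 and 360 min were serially diluted in PBS, plated on LB agar, and colonies counted after 20 h at 37 °C.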

Series [18] relates to Pseudomonas aeruginosa. Nature of the series: Potentiation of minocycline-induced antibacterial activity against multidrug/extremely drug-resistant/colistin-susceptible Pseudomonas aeruginosa isolate P264-104354 at 4 ug/ml after 18 hrs by checkerboard assay. It counts as functional. The gist of the method:
as §1

Each structure is given as a SMILES string. Active and inactive are the calls of the source. The calls are words filed in the database; no cut-off is given here.

On to `Cl.Cl.Cl.Cl.Cl.Cl.Cl.NCCCC[C@H](N)C(=O)N(CCCCCCCCCCCCO[C@@H]1[C@@H](O[C@H]2O[C@H](CO)[C@@H](O)[C@H](N)[C@H]2O)[C@H](N)C[C@H](N)[C@H]1O[C@H]1O[C@H](CN)[C@@H](O)C[C@H]1N)Cc1c2ccccc2c(Cl)c2ccccc12`, for which the “fractional inhibitory concentration index (FICI)” value in the series with Pseudomonas aeruginosa [1] is 0.094; in the series on Pseudomonas aeruginosa [3], 2.031; with Pseudomonas aeruginosa [4], 1.063; with Pseudomonas aeruginosa [5], 0.156; with Pseudomonas aeruginosa [6], 0.141; in the series on Pseudomonas aeruginosa [7], 1.031. The “fractional inhibitory concentration index (FICI)” value with Pseudomonas aeruginosa [8] is given as 1.125; in the series on Pseudomonas aeruginosa [18], 0.079. For the same compound, the MIC (commonly the lowest concentration that inhibits growth of the organism) is 16 µg/mL against Acinetobacter baumannii [2]; 8 µg/mL with Acinetobacter baumannii [12]; 32 µg/mL in the series with Pseudomonas aeruginosa [13]; 2 µg/mL with Pseudomonas aeruginosa [15]; 32 µg/mL against Escherichia coli; over 128 µg/mL in [16]. For the same compound, the MIC in the series with Enterobacter cloacae was found to be 4 µg/mL. The “fold change (FC)” value with Pseudomonas aeruginosa [9] is 128. The survival at 96 h in series [10] is 100%. Also, the survival at 75 mg/kg in the series on Pseudomonas aeruginosa [11] turned out to be 77%. Besides, in the series on Pseudomonas aeruginosa [14], the mortality (usually the percentage killed) at 75 mg/kg stood at 100%. Also, in the series on Pseudomonas aeruginosa [17], the outcome was Active.

Values taken from ChEMBL document CHEMBL4014308, “Amphiphilic Tobramycin-Lysine Conjugates Sensitize Multidrug Resistant Gram-Negative Bacteria to Rifampicin and Minocycline” (J Med Chem, 2017).
